We go through 3 molecules from ChEMBL document CHEMBL3525939, “Organic cation transporter-mediated renal secretion of ipratropium and tiotropium in rats and humans” (Drug Metab Dispos, 2011).

Data set [1] concerns Kidney. Kind of data set: Drug uptake in Wistar rat kidney slice at 10 nM at pH 7.4 at 37 degC after 1 min relative to control in presence of ipratropium. Format: ADME, tissue-based. Conditions: pH 7.4, 1 min, 0.01 µM. The procedure, abridged: (§1)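 Rat kidney slices incubated with [3H]ipratropium or [3H]tiotropium (10 nM) for 1 min at 37°C and pH 7.4. Each inhibitor given at 1 mM. Adhering water estimated from [14C]inulin uptake. Uptake expressed as percent of control without inhibitor. Mean ± SEM of 4 slices; significance by Student's t-test, p<0.05.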

The target in data set [2] is T1, Oct1 (Slc22a1) (Rattus norvegicus, UniProt Q63089).
T1 sequence (Q63089 whole entry): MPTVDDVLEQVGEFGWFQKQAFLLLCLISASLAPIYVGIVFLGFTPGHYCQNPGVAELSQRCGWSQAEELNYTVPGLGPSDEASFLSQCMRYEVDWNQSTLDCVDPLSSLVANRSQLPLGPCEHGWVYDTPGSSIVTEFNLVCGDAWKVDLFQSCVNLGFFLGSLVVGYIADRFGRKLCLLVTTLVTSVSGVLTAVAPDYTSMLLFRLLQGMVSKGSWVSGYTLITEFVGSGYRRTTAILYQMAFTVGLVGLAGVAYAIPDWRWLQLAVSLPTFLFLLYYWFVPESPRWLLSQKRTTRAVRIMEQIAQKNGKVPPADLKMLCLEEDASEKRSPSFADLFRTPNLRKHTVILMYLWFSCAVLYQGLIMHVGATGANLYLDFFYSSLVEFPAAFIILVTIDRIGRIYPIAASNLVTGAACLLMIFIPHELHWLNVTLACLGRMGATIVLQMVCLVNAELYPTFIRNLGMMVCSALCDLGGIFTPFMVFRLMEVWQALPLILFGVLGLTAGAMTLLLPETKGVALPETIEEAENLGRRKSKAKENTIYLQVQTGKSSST
Kind of data set: Drug uptake in rat Oct1 expressed HEK293 cells at 10 nM at pH 7.4 at 37 degC after 1 min relative to mock cells. The data set is classed as ADME, cell-based. Conditions: HEK293 cells expressing rat Oct1, pH 7.4, read-out: FC. The procedure, abridged: (§2)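 Transfected HEK293 cells (antibiotic-selected; DMEM with 10% FBS) plated at 1 × 10^5 cells/cm2 and used after 2 days. Uptake of [3H]ipratropium or [3H]tiotropium (10 nM) for 1 min at pH 7.4, 37°C, in HEPES-buffered saline. Cells washed ice-cold, lysed in Triton X-100, counted by scintillation, normalised to protein. Uptake compared with vector-only Mock cells. n = 4.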

The subject of data set [3] is Kidney. Kind of data set: Drug uptake in Wistar rat kidney slice at 10 nM at pH 7.4 at 37 degC after 1 min relative to control in presence 1 mM MPP+. Format: ADME, tissue-based. The arrangement: interact cpd dose 1 mM. The settings on record: pH 7.4, 1 min, 0.01 µM. The procedure, abridged: as §1
Data set [4] has as its system Kidney. The data set can be described thus: Drug uptake in Wistar rat kidney slice at 10 nM at pH 7.4 at 37 degC after 1 min relative to control in presence of 1 mM TEA+. Format: ADME, tissue-based. Further details: interact cpd dose 1 mM. Conditions: pH 7.4, 1 min, 0.01 µM. The procedure, abridged: as §1
In data set [5] the target is T2, OCT2 (SLC22A2) (Homo sapiens, UniProt O15244).
T2 sequence (O15244 whole entry): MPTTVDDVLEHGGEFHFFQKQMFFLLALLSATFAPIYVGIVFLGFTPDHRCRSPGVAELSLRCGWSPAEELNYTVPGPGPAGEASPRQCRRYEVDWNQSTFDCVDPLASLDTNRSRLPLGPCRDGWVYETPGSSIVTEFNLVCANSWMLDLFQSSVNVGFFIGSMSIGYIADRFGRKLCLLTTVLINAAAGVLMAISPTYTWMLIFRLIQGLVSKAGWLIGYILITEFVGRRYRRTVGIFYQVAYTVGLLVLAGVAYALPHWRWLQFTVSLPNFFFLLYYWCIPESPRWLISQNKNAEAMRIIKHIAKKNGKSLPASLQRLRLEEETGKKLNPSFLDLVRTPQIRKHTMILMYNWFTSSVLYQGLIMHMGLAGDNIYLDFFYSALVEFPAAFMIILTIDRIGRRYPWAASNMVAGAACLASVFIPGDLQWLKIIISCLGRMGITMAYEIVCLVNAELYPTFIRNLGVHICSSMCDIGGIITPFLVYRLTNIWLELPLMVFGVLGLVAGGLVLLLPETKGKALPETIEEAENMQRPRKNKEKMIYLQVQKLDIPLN
The data set can be described thus: Drug uptake in human Oct2 expressed HEK293 cells at 10 nM at pH 7.4 at 37 degC after 1 min relative to mock cells. Format: ADME, cell-based. Conditions: HEK293 cells expressing human Oct2, pH 7.4, read-out: FC. The procedure, abridged:
as §2

In data set [6] the test system is Kidney. Kind of data set: Drug uptake in Wistar rat kidney slice at 10 nM at pH 7.4 at 37 degC after 1 min relative to control in presence of 1 mM cimetidine. The data set is classed as ADME, tissue-based. Further details: interact cpd dose 1 mM. The settings on record: pH 7.4, 1 min, 0.01 µM. A digest of the protocol: as §1
The target in data set [7] is T3, Oct2 (Slc22a2) (Rattus norvegicus, UniProt Q9R0W2).
T3 sequence (Q9R0W2 whole entry): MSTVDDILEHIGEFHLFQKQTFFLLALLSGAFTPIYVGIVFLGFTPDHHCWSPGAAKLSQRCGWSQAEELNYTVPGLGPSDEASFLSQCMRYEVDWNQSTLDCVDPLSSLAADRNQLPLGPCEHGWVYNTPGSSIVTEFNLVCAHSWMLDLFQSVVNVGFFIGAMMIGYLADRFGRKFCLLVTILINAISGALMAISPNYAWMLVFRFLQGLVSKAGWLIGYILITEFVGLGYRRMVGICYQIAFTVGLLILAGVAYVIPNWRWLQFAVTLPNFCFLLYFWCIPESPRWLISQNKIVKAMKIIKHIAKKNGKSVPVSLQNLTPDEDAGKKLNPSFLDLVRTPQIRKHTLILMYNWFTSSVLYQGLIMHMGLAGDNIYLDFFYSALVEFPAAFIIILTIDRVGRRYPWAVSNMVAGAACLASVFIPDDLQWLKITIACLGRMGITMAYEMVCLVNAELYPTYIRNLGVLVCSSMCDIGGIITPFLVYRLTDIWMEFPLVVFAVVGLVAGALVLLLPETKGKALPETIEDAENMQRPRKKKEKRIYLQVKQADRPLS
The data set can be described thus: Drug uptake in rat Oct2 expressed HEK293 cells at 10 nM at pH 7.4 at 37 degC after 1 min relative to mock cells. The settings on record: HEK293 cells expressing rat Oct2, pH 7.4, read-out: FC. Format: ADME, cell-based. The procedure, abridged: as §2

The test system of data set [8] is Kidney. The data set can be described thus: Drug uptake in Wistar rat kidney slice at 10 nM at pH 7.4 at 37 degC after 1 min relative to control in presence of 1 mM imipramine. Format: ADME, tissue-based. The arrangement: interact cpd dose 1 mM. Conditions: pH 7.4, 1 min, 0.01 µM. A digest of the protocol: as §1
In data set [9] the test system is Kidney. The data set can be described thus: Drug uptake in Wistar rat kidney slice at 10 nM at pH 7.4 at 37 degC after 1 min. Format: ADME, tissue-based. Conditions: pH 7.4, 1 min, 0.01 µM. The procedure, abridged:
as §1

Data set [10] deals with Kidney. Kind of data set: Drug uptake in Wistar rat kidney slice at 10 nM at pH 7.4 at 37 degC after 1 min relative to control in presence of 1 mM PAH. Format: ADME, tissue-based. The arrangement: interact cpd dose 1 mM. Conditions: pH 7.4, 1 min, 0.01 µM. A digest of the protocol: as §1
The subject of data set [11] is Kidney. The data set can be described thus: Drug uptake in Wistar rat kidney slice at 10 nM at pH 7.4 at 37 degC after 1 min relative to control in presence of 1 mM quinidine. The data set is classed as ADME, tissue-based. The arrangement: interact cpd dose 1 mM. Conditions: pH 7.4, 1 min, 0.01 µM. The procedure, abridged:
as §1

For data set [12], the system named is Kidney. Kind of data set: Drug uptake in Wistar rat kidney slice at 10 nM at pH 7.4 at 37 degC after 1 min relative to control in presence of 1 mM estrone 3-sulfate. Format: ADME, tissue-based. The arrangement: interact cpd dose 1 mM. The settings on record: pH 7.4, 1 min, 0.01 µM. The procedure, abridged:
as §1

Data set [13] addresses T4, Solute carrier family 22 member 2 (Rattus norvegicus, UniProt Q9R0W2).
T4 sequence (Q9R0W2 whole entry): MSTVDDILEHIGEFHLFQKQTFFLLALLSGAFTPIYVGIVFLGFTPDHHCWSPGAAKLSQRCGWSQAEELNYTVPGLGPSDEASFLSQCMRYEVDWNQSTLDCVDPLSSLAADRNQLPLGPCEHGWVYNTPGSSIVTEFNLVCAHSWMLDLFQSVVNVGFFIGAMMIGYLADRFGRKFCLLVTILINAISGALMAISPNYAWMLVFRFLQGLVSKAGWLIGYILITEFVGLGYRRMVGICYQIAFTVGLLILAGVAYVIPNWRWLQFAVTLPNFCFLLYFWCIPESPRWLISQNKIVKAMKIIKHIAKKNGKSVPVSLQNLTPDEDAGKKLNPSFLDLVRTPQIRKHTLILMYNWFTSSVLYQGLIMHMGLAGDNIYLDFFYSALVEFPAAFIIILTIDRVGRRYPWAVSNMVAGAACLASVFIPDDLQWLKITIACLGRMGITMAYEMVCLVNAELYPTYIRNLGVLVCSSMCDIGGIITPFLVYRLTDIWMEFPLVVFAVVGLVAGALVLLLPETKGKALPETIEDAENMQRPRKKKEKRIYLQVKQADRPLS
The data set can be described thus: Binding affinity to rat Oct2 assessed as transporter-mediated drug uptake. The data set is classed as ADME. The procedure, abridged:
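[3H]ipratropium (10 nM) uptake into HEK293/rOct2 cells over 30 sec at pH 7.4, 37°C, in HEPES-buffered saline transport buffer. Mock-cell uptake subtracted to give transporter-mediated uptake. Cells lysed in Triton X-100, counted by liquid scintillation, normalised to protein. Km and Vmax from non-linear least-squares fit to Michaelis-Menten equation. n = 4, mean ± SEM.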

Substrate in data set [14]: NCCc1ccc(O)c(O)c1
Kind of data set: cells, lysate or membranes named.

In the case of `C[N+]1(C)[C@@H]2C[C@@H](OC(=O)C(O)(c3cccs3)c3cccs3)C[C@@H]1[C@H]1O[C@H]12.[Br-]`, the Drug uptake in data set [1] came out at 25.6%; in data set [3], 39.8%; in data set [4] it was 67.3%; in data set [6], 54.5%; in [8], 36.7%; in data set [9], 100%. In addition, the figures for the Drug uptake in data set [10], in [11] and in data set [12] were 97.4%, 34.9% and 104%, respectively. Also, the uptake ratio at 1 min, 0.01 µM in data set [2] is 8.4; in data set [5], 8.5; in data set [7] it was 3.

For `C[n+]1ccc(-c2ccccc2)cc1`, the Km in data set [13] was 17 µM.

B1: Solute carrier family 22 member 2 (Rattus norvegicus) (protein)
chain: MSTVDDILEHIGEFHLFQKQTFFLLALLSGAFTPIYVGIVFLGFTPDHHCWSPGAAKLSQRCGWSQAEELNYTVPGLGPSDEASFLSQCMRYEVDWNQSTLDCVDPLSSLAADRNQLPLGPCEHGWVYNTPGSSIVTEFNLVCAHSWMLDLFQSVVNVGFFIGAMMIGYLADRFGRKFCLLVTILINAISGALMAISPNYAWMLVFRFLQGLVSKAGWLIGYILITEFVGLGYRRMVGICYQIAFTVGLLILAGVAYVIPNWRWLQFAVTLPNFCFLLYFWCIPESPRWLISQNKIVKAMKIIKHIAKKNGKSVPVSLQNLTPDEDAGKKLNPSFLDLVRTPQIRKHTLILMYNWFTSSVLYQGLIMHMGLAGDNIYLDFFYSALVEFPAAFIIILTIDRVGRRYPWAVSNMVAGAACLASVFIPDDLQWLKITIACLGRMGITMAYEMVCLVNAELYPTYIRNLGVLVCSSMCDIGGIITPFLVYRLTDIWMEFPLVVFAVVGLVAGALVLLLPETKGKALPETIEDAENMQRPRKKKEKRIYLQVKQADRPLS
As for B1, in data set [14], the Km stood at 650 µM.

Broadly, the Km is the substrate concentration at which the rate is half of its maximum.
